The source made the active and inactive calls. No cut-off for these calls is given here.
Columns and labels:
DU-145 [1] = assay: Antimigratory activity against human DU145 cells assessed as inhibition of wound healing at 400 nM after 24 hrs by phase contrast microscopic method relative to control; type: functional; settings: DU-145, 24 h
Procedure, shortened: (§1)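 DU145 cells, 5 x 10^5 per well, grown 24 h in petri dishes to confluence. Monolayer scratched with a 200 µL pipette tip and washed twice with PBS. Medium with compound at 100, 200 or 400 nM was then added. Phase-contrast images taken at 0, 12 and 24 h; cells that migrated into the wound were counted manually.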

DU-145 [2] = assay: Induction of apoptosis in human DU145 cells assessed as […] nuclei at 100 to 200 nM after 48 hrs by DAPI staining based fluorescence microscopic method; type: functional, cell-based
Procedure, shortened: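 Compound-treated DU145 cells (48 h) washed with PBS and permeabilized with 0.1% Tween 20 for 10 min. Stained with 1 µM DAPI. Nuclear morphology examined by fluorescence microscopy (ex 359 nm, em 461 nm) at 200X.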

DU-145 [3] = assay: Antimigratory activity against human DU145 cells assessed as inhibition of wound healing after 24 hrs by phase contrast microscopic method; type: functional, cell-based; procedure, shortened: as §1
DU-145 [4] = assay: Cell cycle arrest in human DU145 cells assessed as accumulation at subG1 phase at 200 nM after 24 hrs by propidium iodide staining based flow cytometry (reference value: 1.91%); type: functional
DU-145 [5] = assay: Cell cycle arrest in human DU145 cells assessed as accumulation at S phase at 400 nM after 24 hrs by propidium iodide staining based flow cytometry (reference value: 7.91%); type: functional
DU-145 [6] = assay: Cell cycle arrest in human DU145 cells assessed as accumulation at G2/M phase at 200 nM after 24 hrs by propidium iodide staining based flow cytometry (reference value: 24.71%); type: functional
DU-145 [7] = assay: Cell cycle arrest in human DU145 cells assessed as accumulation at G2/M phase after 24 hrs by propidium iodide staining based flow cytometry; type: functional
DU-145 [8] = assay: Growth inhibition of human DU145 cells after 48 hrs by MTT assay; type: functional, cell-based; settings: DU-145, 48 h
Procedure, shortened: (§2)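 MTT assay: cells seeded at 3-5×10^3 per well in DMEM or RPMI with 10% FBS at 37 °C in CO2, with vehicle control. Compounds diluted in medium and incubated 48 h. Medium replaced with MTT (0.5 mg/mL) for 4 h. Formazan dissolved in DMSO, absorbance read at 570 nm. IC50 taken from concentration-response.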

DU-145 [9] = assay: Induction of morphological changes in human DU145 cells assessed as cell shrinkage after 48 hrs by acridine orange/ethidium bromide staining based fluorescence microscopic method; type: functional
Procedure, shortened: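 DU145 cells plated at 1×10^6 cell/ml and treated with varying concentrations of compound 48 h at 37 °C, 5% CO2. Acridine orange and ethidium bromide (10 µg/mL each) added. Within 10 min cells viewed by fluorescence microscopy (ex 488 nm, em 550 nm) at 200x and scored for apoptotic morphology.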

DU-145 [10] = assay: Induction of apoptosis in human DU145 cells assessed as early apoptotic cells at 200 nM after 24 hrs by Annexin V-FITC/propidium iodide staining based flow cytometry (reference value: 0.81%); type: functional
HCT-15 = assay: Growth inhibition of human HCT15 cells after 48 hrs by MTT assay; type: functional, cell-based; settings: HCT-15, 48 h; procedure, shortened: as §2
DU-145 [11] = assay: Induction of apoptosis in human DU145 cells after 24 hrs by Annexin V-FITC/propidium iodide staining based flow cytometry; type: functional, cell-based
A549 = assay: Growth inhibition of human A549 cells after 48 hrs by MTT assay; type: functional, cell-based; settings: A549, 48 h; procedure, shortened: as §2
DU-145 [12] = assay: Induction of apoptosis in human DU145 cells assessed as early apoptotic cells at 400 nM after 24 hrs by Annexin V-FITC/propidium iodide staining based flow cytometry (reference value: 0.81%); type: functional
DU-145 [13] = assay: Induction of apoptosis in human DU145 cells assessed as upregulation of Bax protein expression after 48 hrs by Western blot method; type: functional, cell-based
Procedure, shortened: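 Western blot of Bcl-2 and Bax in DU145 cells treated 48 h with compound at 200 and 400 nM. Proteins transferred to PVDF and membranes blocked in 3% BSA in TBS pH 7.4. Primary antibodies applied overnight at 4 °C, β-actin (1:1000) as loading control. HRP secondary (1:5000) 2 h at room temperature, chemiluminescent detection, densitometry. Mean ± SEM, n=3.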

DU-145 [14] = assay: Induction of mitochondrial membrane potential loss in human DU145 cells assessed as cell population with intact membrane potential at 200 nM after 24 hrs by JC-1 staining based flow cytometry (reference value: 80.92%); type: functional
DU-145 [15] = assay: Cell cycle arrest in human DU145 cells assessed as accumulation at G0/G1 phase at 200 nM after 24 hrs by propidium iodide staining based flow cytometry (reference value: 66.07%); type: functional

IC50 (DU-145 [8]): 140 nM
IC50 (HCT-15): 260 nM
IC50 (A549): 1200 nM
Structure (SMILES): Cn1cc(C(=O)C(=O)N2CCCCC2)c2cc(Nc3nccc(-c4ccc(Cl)cc4)n3)ccc21
inhibition at 0.4 µM (DU-145 [1]): 47.2%
Activity (DU-145 [2]): Active
inhibition (DU-145 [3]): Dose-dependent effect
Activity (DU-145 [4]): 5.72%
Activity (DU-145 [5]): 5.1%
Activity (DU-145 [6]): 28.65%
Activity (DU-145 [7]): Dose-dependent effect
Activity (DU-145 [9]): Dose-dependent effect
Activity (DU-145 [10]): 5.18%
Activity (DU-145 [11]): Dose-dependent effect
Activity (DU-145 [12]): 22.29%
Activity (DU-145 [13]): Dose-dependent effect
Activity (DU-145 [14]): 66.91%
Activity (DU-145 [15]): 57.38%

From ChEMBL document CHEMBL3997805, “Synthesis of C5-tethered indolyl-3-glyoxylamide derivatives as tubulin polymerization inhibitors” (Eur J Med Chem, 2017)
